Blank lines part the entries; values can stand above or below the compound they belong to. Activity calls are given as the source filed them. The rule behind the calls is not given here.
What was measured:
[1] = biological target: T1, Protein arginine N-methyltransferase 6 (Homo sapiens, UniProt Q96LA8); test: Binding affinity to human PRMT6 assessed as inhibition constant using (3H) methylated biotin labelled peptide as substrate in presence of 3H-SAM by scintillation proximity assay
Procedure, shortened: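 Scintillation proximity assay with 3H-SAM as methyl donor, topped up with unlabelled SAM when needed. The methylated biotinylated peptide was captured on streptavidin/scintillant-coated plates and counted as cpm. IC50 came from compound titration at Km concentrations of both peptide substrate and SAM, in triplicate, reported as mean ± SD. Ki was calculated from IC50.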
Target sequence in this assay (Q96LA8 whole entry): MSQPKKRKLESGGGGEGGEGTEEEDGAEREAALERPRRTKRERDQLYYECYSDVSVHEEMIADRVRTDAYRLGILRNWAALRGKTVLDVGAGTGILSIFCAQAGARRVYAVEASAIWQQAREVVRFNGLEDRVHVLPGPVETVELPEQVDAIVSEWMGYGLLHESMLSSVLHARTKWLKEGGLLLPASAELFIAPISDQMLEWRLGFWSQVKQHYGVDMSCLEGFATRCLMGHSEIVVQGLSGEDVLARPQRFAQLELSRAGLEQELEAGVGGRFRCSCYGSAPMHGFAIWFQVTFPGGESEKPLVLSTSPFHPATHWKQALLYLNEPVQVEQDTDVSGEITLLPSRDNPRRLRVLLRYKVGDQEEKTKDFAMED

[2] = biological target: T2, Protein arginine N-methyltransferase 9 (Homo sapiens) (UniProt Q6P2P2); test: Inhibition of human PRMT9 using (3H) methylated biotin labelled peptide as substrate in presence of 3H-SAM by scintillation proximity assay
T2 sequence (whole entry): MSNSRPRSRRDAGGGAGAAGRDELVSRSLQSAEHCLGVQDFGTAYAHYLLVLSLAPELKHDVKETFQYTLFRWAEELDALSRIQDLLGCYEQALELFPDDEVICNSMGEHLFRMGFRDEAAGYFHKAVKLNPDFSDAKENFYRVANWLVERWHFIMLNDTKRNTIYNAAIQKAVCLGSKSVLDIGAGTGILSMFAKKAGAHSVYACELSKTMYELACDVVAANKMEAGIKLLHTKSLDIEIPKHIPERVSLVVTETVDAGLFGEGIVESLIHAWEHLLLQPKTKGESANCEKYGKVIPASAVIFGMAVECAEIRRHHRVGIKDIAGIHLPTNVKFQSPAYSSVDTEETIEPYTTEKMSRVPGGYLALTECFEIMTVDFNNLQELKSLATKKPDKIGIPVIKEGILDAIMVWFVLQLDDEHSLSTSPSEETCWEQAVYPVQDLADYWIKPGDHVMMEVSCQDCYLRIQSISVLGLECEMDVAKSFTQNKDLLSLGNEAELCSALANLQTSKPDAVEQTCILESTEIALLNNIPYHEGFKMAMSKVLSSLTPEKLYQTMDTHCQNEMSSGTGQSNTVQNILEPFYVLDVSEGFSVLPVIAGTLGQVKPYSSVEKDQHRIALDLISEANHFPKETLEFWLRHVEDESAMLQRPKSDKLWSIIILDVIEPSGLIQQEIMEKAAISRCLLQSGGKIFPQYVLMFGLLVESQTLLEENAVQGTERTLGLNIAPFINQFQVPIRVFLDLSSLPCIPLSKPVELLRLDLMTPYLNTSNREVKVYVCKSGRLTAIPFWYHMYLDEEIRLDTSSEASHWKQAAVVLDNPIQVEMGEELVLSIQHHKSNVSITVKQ
Procedure, shortened: (§1)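 Scintillation proximity assay: 3H-SAM as methyl donor, with non-tritiated SAM added when needed. The 3H-methylated biotinylated peptide is captured on streptavidin/scintillant-coated plates and read as counts per minute. IC50 comes from compound titration under balanced conditions, with substrate and cofactor at their Km values. Run in triplicate, mean ± SD. Ki is derived from IC50. A lower enzyme level (5 nM) is used for some potent compounds.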

[3] = biological target: T3, Protein arginine N-methyltransferase 8 (Homo sapiens, UniProt Q9NR22); test: Inhibition of human PRMT8 using (3H) methylated biotin labelled peptide as substrate in presence of 3H-SAM by scintillation proximity assay; procedure, shortened: as §1
[4] = biological target: T4, Protein arginine N-methyltransferase 7 (Homo sapiens) (UniProt Q9NVM4); test: Inhibition of human PRMT7 using (3H) methylated biotin labelled peptide as substrate in presence of 3H-SAM by scintillation proximity assay; procedure, shortened: as §1
T4 sequence (whole entry): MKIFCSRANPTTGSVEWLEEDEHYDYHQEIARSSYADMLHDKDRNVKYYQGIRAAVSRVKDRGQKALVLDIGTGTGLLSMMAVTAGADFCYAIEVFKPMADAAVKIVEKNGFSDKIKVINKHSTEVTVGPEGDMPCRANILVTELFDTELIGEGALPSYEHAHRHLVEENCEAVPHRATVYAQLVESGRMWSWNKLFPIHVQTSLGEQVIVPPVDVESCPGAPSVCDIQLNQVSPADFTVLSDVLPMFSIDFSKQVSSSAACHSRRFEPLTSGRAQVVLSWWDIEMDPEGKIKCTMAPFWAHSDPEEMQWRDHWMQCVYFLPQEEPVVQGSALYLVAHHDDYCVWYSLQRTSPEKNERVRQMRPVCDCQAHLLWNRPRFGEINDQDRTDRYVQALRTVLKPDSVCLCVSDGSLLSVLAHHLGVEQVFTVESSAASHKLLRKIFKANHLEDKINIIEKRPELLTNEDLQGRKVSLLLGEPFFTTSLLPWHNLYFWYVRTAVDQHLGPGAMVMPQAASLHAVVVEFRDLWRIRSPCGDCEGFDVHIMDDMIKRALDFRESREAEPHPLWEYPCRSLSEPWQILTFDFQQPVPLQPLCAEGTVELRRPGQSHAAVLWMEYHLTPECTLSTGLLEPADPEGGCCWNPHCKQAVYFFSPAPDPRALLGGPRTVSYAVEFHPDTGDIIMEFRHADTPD

[5] = biological target: T1, Protein arginine N-methyltransferase 6; test: Inhibition of human PRMT6 using (3H) methylated biotin labelled peptide as substrate in presence of 3H-SAM by scintillation proximity assay
[6] = biological target: Protein arginine N-methyltransferase 5 (Homo sapiens) (UniProt O14744); test: Inhibition of human PRMT5 using (3H) methylated biotin labelled peptide as substrate in presence of 3H-SAM by scintillation proximity assay; procedure, shortened: as §1
Chain of Protein arginine N-methyltransferase 5 (Homo sapiens) (O14744 whole entry): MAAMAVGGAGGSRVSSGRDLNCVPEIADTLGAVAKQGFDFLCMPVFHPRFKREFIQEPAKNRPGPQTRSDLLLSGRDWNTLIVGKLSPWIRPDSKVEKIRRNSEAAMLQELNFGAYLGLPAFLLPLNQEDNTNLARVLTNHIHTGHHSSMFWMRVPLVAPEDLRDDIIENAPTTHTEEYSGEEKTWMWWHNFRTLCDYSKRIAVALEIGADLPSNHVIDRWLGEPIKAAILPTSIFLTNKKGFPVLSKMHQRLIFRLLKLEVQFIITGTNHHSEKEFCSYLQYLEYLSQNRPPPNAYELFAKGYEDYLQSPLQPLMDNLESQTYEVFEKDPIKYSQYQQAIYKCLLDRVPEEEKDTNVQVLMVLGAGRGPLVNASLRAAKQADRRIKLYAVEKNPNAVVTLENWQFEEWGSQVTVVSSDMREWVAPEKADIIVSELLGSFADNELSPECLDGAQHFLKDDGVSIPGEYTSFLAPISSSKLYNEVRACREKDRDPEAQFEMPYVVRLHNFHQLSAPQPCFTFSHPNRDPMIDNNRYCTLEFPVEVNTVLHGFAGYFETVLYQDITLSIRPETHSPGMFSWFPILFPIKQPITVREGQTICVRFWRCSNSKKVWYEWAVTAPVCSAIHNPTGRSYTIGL

[7] = biological target: T3, Protein arginine N-methyltransferase 8; test: Binding affinity to human PRMT8 assessed as inhibition constant using (3H) methylated biotin labelled peptide as substrate in presence of 3H-SAM by scintillation proximity assay; procedure, shortened: as §1
Target sequence in this assay (Q9NR22 whole entry): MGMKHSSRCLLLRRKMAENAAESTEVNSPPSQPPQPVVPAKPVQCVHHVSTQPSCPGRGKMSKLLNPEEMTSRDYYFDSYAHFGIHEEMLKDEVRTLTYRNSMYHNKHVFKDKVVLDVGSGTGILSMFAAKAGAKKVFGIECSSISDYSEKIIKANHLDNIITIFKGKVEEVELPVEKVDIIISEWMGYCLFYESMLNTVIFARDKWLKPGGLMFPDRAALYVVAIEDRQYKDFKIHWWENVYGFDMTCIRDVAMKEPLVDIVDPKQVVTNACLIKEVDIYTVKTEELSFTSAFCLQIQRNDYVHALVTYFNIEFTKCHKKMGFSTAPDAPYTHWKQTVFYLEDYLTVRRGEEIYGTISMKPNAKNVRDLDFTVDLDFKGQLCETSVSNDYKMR

[8] = biological target: T5, Protein arginine N-methyltransferase 3 (Homo sapiens, UniProt O60678); test: Inhibition of human PRMT3 using (3H) methylated biotin labelled peptide as substrate in presence of 3H-SAM by scintillation proximity assay
[9] = biological target: T6, Protein arginine N-methyltransferase 1 (Homo sapiens, UniProt Q99873); test: Inhibition of PRMT1 in human MCF7 cells assessed as decrease in H4R3me2a level incubated for 48 hrs by Western blotting analysis; assay type: cell-based
Target sequence in this assay (Q99873 whole entry, looked up): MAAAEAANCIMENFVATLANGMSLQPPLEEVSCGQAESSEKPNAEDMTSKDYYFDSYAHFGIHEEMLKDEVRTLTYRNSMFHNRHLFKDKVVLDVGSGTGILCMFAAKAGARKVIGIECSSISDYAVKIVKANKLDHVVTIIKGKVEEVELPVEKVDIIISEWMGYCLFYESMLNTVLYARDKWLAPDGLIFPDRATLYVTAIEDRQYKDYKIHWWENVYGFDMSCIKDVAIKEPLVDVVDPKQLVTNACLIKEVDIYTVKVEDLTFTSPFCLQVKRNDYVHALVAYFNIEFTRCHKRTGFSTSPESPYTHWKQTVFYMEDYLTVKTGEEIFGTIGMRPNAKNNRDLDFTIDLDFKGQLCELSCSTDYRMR

[10] = biological target: T6, Protein arginine N-methyltransferase 1; test: Inhibition of human PRMT1 using (3H) methylated biotin labelled peptide as substrate in presence of 3H-SAM by scintillation proximity assay
[11] = biological target: T7, Histone-arginine methyltransferase CARM1 (Homo sapiens) (UniProt Q86X55); test: (§2) Inhibition of human PRMT4 using (3H) methylated biotin labelled peptide as substrate in presence of 3H-SAM by scintillation proximity assay
T7 sequence (whole entry): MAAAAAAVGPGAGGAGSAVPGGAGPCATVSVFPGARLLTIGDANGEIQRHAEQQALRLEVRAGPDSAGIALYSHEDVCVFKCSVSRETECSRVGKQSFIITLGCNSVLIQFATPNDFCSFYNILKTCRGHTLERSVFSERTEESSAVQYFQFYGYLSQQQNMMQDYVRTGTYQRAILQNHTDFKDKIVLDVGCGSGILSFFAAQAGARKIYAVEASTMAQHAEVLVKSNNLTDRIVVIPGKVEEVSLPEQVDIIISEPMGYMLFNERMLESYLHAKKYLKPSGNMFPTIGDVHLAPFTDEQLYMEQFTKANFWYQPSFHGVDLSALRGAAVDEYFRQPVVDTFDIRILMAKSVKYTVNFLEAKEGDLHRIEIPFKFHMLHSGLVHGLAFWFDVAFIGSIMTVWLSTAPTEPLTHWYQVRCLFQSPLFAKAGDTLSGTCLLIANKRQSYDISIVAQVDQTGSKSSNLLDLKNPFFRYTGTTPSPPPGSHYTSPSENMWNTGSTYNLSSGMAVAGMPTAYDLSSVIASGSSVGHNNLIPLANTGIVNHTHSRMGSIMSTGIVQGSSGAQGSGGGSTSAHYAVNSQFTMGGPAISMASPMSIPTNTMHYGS
Procedure, shortened: as §1, with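 “IC50.” for “IC50. A lower enzyme level (5 nM) is used for some potent compounds.”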

HEK293 [12] = details: Homo sapiens, dose 1000.0 nM, time 20.0 hrs
[13] = biological target: T1, Protein arginine N-methyltransferase 6; test: Inhibition of human PRMT6 assessed as inhibition constant in presence of cofactor SAM
Target sequence in this assay (Q96LA8 whole entry): as the sequence (Q96LA8 whole entry) above

HEK293 [14] = details: Homo sapiens, dose 333.0 nM, time 20.0 hrs
Peregrin (Homo sapiens) = Peregrin (Homo sapiens) (UniProt P55201)
[15] = biological target: T8, Histone-arginine methyltransferase CARM1 (Homo sapiens, UniProt Q86X55); test: Inhibition of human PRMT4 assessed as inhibition constant using peptide as substrate
T8 sequence (Q86X55 whole entry): T7 sequence (whole entry)

HEK293 [16] = test: Cytotoxicity in human HEK293 cells assessed as inhibition of cell growth at 1 uM incubated for 4 days by phase contrast cell imaging analysis; assay type: toxicity, cell-based; details: hek293, 96 h, time 4 day
[17] = biological target: T3, Protein arginine N-methyltransferase 8; test: Inhibition of human PRMT8 assessed as inhibition constant using peptide as substrate
Target sequence in this assay (Q9NR22 whole entry): as the sequence (Q9NR22 whole entry) above

[18] = biological target: T8, Histone-arginine methyltransferase CARM1; test: Binding affinity to human PRMT4 assessed as inhibition constant using (3H) methylated biotin labelled peptide as substrate in presence of 3H-SAM by scintillation proximity assay
[19] = biological target: T1, Protein arginine N-methyltransferase 6; test: Inhibition of human PRMT6 using (3H) methylated biotin labelled peptide as substrate incubated for 30 mins in presence of 3H-SAM by scintillation proximity assay
Target sequence in this assay (Q96LA8 whole entry): as the sequence (Q96LA8 whole entry) above

[20] = biological target: T3, Protein arginine N-methyltransferase 8; test: Inhibition of human PRMT8 assessed as inhibition constant in presence of cofactor SAM
Target sequence in this assay (Q9NR22 whole entry): as the sequence (Q9NR22 whole entry) above

[21] = biological target: Tudor domain-containing protein 3 (Homo sapiens) (UniProt Q9H7E2)
Chain of Tudor domain-containing protein 3 (Homo sapiens) (Q9H7E2 whole entry, the tested form may be a part): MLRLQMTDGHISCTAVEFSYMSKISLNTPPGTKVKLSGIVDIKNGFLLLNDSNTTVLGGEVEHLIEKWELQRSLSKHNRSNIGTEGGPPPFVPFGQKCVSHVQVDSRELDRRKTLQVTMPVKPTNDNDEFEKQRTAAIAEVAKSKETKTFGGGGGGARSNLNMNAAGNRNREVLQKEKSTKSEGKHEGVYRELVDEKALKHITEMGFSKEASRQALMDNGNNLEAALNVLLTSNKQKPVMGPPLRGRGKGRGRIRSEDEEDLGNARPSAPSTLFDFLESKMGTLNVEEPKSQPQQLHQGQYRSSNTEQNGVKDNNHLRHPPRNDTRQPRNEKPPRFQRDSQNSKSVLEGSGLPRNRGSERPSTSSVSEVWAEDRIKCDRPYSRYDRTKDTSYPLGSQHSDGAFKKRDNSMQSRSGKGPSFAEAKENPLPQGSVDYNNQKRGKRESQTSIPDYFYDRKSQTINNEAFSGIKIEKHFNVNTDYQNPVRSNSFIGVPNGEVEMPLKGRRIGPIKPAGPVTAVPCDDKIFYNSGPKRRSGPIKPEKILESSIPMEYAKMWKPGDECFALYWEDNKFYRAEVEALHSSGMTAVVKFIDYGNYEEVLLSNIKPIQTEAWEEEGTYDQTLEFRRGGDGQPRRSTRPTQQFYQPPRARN

[22] = biological target: RNA-binding protein FXR1 (Homo sapiens) (UniProt P51114)
Chain of RNA-binding protein FXR1 (Homo sapiens) (P51114 whole entry, the tested form may be a part): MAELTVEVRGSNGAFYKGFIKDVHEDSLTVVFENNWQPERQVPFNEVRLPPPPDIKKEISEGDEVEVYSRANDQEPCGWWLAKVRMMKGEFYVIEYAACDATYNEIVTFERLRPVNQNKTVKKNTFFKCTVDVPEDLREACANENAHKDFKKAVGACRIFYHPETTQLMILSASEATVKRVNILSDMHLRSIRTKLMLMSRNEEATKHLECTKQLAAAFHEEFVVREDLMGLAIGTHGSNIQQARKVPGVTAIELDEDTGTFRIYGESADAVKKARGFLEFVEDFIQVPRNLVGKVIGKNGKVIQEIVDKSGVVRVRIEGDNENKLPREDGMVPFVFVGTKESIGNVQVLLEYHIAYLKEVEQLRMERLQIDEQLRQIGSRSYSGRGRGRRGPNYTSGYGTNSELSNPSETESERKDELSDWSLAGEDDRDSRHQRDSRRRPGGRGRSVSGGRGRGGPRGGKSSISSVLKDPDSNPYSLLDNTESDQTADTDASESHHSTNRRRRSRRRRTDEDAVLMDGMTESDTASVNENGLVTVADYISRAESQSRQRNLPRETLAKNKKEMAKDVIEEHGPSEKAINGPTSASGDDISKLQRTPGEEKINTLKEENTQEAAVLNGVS

[23] = biological target: AT-rich interactive domain-containing protein 4A (Homo sapiens) (UniProt P29374)
MCF7 = test: Antiproliferative activity against human MCF7 cells assessed as decrease in cell number at 0.1 uM incubated for 10 days by vybrant dye cycle green/ Enzo-nuclear-ID red staining based live cell imaging analysis relative to control; assay type: functional; design: scale not given: the % may be the effect or the level left; details: time 10 day
[24] = biological target: Staphylococcal nuclease domain-containing protein 1 (Homo sapiens) (UniProt Q7KZF4)
[25] = biological target: Polycomb protein EED (Homo sapiens) (UniProt O75530)
Chain of Polycomb protein EED (Homo sapiens) (O75530 2-441 limits assumed): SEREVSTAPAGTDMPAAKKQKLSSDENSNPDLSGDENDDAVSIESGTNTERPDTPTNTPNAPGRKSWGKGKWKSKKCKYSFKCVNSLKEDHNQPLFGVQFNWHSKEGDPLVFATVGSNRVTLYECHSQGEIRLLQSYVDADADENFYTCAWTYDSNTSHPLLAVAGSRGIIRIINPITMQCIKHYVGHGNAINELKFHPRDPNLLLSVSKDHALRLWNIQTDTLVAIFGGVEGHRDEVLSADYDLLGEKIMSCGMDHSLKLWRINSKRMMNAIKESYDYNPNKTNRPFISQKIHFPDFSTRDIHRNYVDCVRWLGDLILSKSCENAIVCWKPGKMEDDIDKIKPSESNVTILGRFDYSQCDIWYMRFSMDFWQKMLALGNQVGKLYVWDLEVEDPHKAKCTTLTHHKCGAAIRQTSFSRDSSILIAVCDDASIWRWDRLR

[26] = biological target: T1, Protein arginine N-methyltransferase 6; test: Inhibition of human PRMT6 assessed as inhibition constant using peptide as substrate
Target sequence in this assay (Q96LA8 whole entry): as the sequence (Q96LA8 whole entry) above

[27] = biological target: T8, Histone-arginine methyltransferase CARM1; test: as §2
Procedure, shortened: as §1, with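 “IC50.” for “IC50. A lower enzyme level (5 nM) is used for some potent compounds.”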

[28] = biological target: T8, Histone-arginine methyltransferase CARM1; test: Inhibition of human PRMT4 assessed as inhibition constant in presence of cofactor SAM
[29] = biological target: WD repeat-containing protein 5 (Homo sapiens) (UniProt P61964)
[30] = biological target: E3 ubiquitin-protein ligase UHRF1 (Homo sapiens) (UniProt Q96T88)
HFF = test: Cytotoxicity in human HFF cells assessed as cell confluency at <=1 uM incubated for 96 hrs by phase contrast cell imaging analysis; assay type: toxicity, cell-based
[31] = biological target: Growth/differentiation factor 2 (Homo sapiens) (UniProt Q9UK05)
Chain of Growth/differentiation factor 2 (Homo sapiens) (Q9UK05 whole entry): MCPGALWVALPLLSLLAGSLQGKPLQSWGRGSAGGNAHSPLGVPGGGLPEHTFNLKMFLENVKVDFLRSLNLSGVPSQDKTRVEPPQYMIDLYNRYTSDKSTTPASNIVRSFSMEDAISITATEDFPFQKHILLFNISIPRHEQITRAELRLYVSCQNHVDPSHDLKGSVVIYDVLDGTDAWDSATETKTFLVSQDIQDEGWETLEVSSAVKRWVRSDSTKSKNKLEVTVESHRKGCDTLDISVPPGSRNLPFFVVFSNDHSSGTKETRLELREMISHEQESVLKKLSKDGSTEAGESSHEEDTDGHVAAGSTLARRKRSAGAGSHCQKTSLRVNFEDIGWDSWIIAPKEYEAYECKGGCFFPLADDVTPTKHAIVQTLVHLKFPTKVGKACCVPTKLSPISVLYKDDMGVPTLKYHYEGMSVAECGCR

[32] = biological target: T5, Protein arginine N-methyltransferase 3; test: Binding affinity to human PRMT3 assessed as inhibition constant using (3H) methylated biotin labelled peptide as substrate in presence of 3H-SAM by scintillation proximity assay
Target sequence in this assay (O60678 whole entry): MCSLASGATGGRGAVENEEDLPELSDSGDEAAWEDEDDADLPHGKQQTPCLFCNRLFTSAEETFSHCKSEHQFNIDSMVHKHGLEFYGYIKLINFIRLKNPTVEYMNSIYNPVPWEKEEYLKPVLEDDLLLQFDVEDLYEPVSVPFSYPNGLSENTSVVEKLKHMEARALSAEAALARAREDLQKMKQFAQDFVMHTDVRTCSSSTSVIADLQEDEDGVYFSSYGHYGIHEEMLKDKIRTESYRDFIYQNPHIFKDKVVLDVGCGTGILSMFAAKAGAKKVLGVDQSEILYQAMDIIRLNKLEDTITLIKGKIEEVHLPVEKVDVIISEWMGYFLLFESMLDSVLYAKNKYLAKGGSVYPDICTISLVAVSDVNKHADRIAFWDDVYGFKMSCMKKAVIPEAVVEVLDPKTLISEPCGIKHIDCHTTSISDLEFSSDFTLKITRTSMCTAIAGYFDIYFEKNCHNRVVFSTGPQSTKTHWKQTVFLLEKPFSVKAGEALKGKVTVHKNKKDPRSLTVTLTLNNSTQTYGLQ

[33] = biological target: T6, Protein arginine N-methyltransferase 1; test: Binding affinity to human PRMT1 assessed as inhibition constant using (3H) methylated biotin labelled peptide as substrate in presence of 3H-SAM by scintillation proximity assay
Target sequence in this assay (Q99873 whole entry): as the sequence (Q99873 whole entry, looked up) above

inhibition [2]: inactive | inhibition [3]: inactive | inhibition [4]: inactive | inhibition [8]: inactive | inhibition [9]: inactive | inhibition [5]: inactive | inhibition [10]: inactive | inhibition [6]: inactive | inhibition [11]: inactive
SMILES: CC(C)Oc1ccc(-c2c[nH]cc2C(=O)N(C)CCN)cc1

inhibition [2]: inactive | inhibition [3]: inactive | inhibition [4]: inactive | inhibition [8]: inactive | inhibition [9]: inactive | inhibition [5]: inactive | inhibition [10]: inactive | inhibition [6]: inactive | inhibition [11]: inactive
SMILES: CC(C)Oc1ccc(-c2c[nH]cc2CN(C)CCO)cc1

inhibition [2]: inactive | inhibition [3]: inactive | inhibition [4]: inactive | inhibition [8]: inactive | inhibition [9]: inactive | inhibition [5]: inactive | inhibition [10]: inactive | inhibition [6]: inactive | inhibition [11]: inactive
SMILES: CC(C)Oc1ccc(-c2c[nH]cc2CN(C)CC(N)=O)cc1

Further lines, the compound ahead of its results:

SMILES: CN(CCN)Cc1c[nH]cc1-c1cccc(C(F)(F)F)c1
Ki [1]: 0.003 µM | inhibition [2]: inactive | IC50 [3]: 0.042 µM | inhibition [4]: inactive | IC50 [5]: 0.009 µM | inhibition [6]: inactive | Ki [7]: 0.017 µM

SMILES: CC(C)Oc1ccc(-c2c[nH]cc2CN(C)CCN)cc1
inhibition (HEK293 [12]): Active | IC50 [13]: Not Active | inhibition (HEK293 [14]): Active | ΔTm (Peregrin (Homo sapiens)): -0.3 °C | IC50 [3]: 0.005 µM | IC50 [15]: Not Active | Activity (HEK293 [16]): Toxic | IC50 [17]: Not Active | Ki [18]: 0.023 µM | IC50 [19]: Not Active | IC50 [20]: Not Active | deltaTm [21]: inactive | deltaTm [22]: inactive | deltaTm [23]: inactive | Activity (MCF7): 30% | deltaTm [24]: inactive | deltaTm [25]: inactive | IC50 [26]: Not Active | IC50 [27]: 0.083 µM | IC50 [28]: Not Active | ΔTm [29]: -1.3 °C | ΔTm [30]: -1.5 °C | Ki [7]: 0.0013 µM | Activity (HFF): Non-Toxic | ΔTm [31]: -3 °C

SMILES: CN(CCN)Cc1n[nH]nc1-c1cccc(C(F)(F)F)c1
Ki [1]: 0.11 µM | inhibition [2]: inactive | IC50 [3]: 3 µM | inhibition [4]: inactive | Ki [32]: > 50 µM | IC50 [8]: > 100 µM | Ki [18]: > 37.5 µM | IC50 [5]: 0.23 µM | IC50 [10]: > 20 µM | inhibition [6]: inactive | IC50 [27]: > 75 µM | Ki [33]: > 10 µM | Ki [7]: 1.5 µM

— ChEMBL document CHEMBL5715953, “A Potent, Selective, and Cell-Active Inhibitor of Human Type I Protein Arginine Methyltransferases” (ACS Chem Biol, 2016)
